The values below come from paper PMC8570090 (Bioorganic & medicinal chemistry letters, 2020).

One data set is described as follows: Stability of PI-103BE. The format is in vitro ADME. The note with it: species found after treatment with PI-103BE (9); for Fraction in culture medium: all time points.
A short description of data set [1]: Single dose pharmacokinetics in mice, oral gavage. The class given is in vivo. The settings on record: single oral dose 10 mg/kg. In a few lines:
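Female ovariectomized Nu/Nu mice, 4–6 weeks old (n = 5), received a single 10 mg/kg dose by gavage in 5% DMSO/40% PEG 400/55% saline. Orbital-sinus blood was drawn at 0.5, 1, 3, 8 and 24 h, with one sampling per group, into EDTA. Plasma was separated at 4 °C and frozen at −80 °C. Drug and metabolites were quantified by C18 UHPLC–MS (formic acid water/acetonitrile gradient).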

Data set [2] in a line: Single dose pharmacokinetics in mice, intraperitoneal injection. The format is in vivo.
Data set [3] relates to human cervical cancer HeLa. Nature of the data set: In vitro antiproliferative assay. The format is cell-based. The note with it: Fig. 5. In a few lines:
(§1)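 Cells seeded at 50,000 per well in DMEM with 5% FBS. Exposed for 4 days to test compound at 6 concentrations, with DMSO vehicle and a reference compound as positive control. Cell numbers counted on a Coulter counter. Survival ratio is treated over vehicle cell number. IC50 taken from dose-response curves. Run in triplicate, mean ± SD.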

The test system of data set [4] is human prostate carcinoma 22Rv1. Put plainly: In vitro antiproliferative assay. The settings on record: Fig. 5. The format is cell-based. In a few lines:
as §1

Data set [5] deals with human lung carcinoma A549. Nature of the data set: In vitro antiproliferative assay. The class given is cell-based. The note with it: Fig. 5. The method, boiled down:
as §1

In data set [6] the test system is human breast adenocarcinoma MDA-MB-231. Put plainly: In vitro antiproliferative assay. The class given is cell-based. The settings on record: Fig. 5. In a few lines: as §1
For data set [7], the system named is panel of cancer cell lines. Nature of the data set: In vitro antiproliferative activity, panel of six cancer cell lines. The format is cell-based, human. The note with it: IC50 ratio across A549, MDA-MB-231, HeLa, 22Rv1, PC-3, SKOV-3. The method, boiled down: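 Cells plated at 50,000 per well in DMEM with 5% FBS and exposed for 4 days to test compound at 6 doses. DMSO served as vehicle control and the parent inhibitor as positive control. Cells were counted on a Coulter counter. Survival ratio is treated over vehicle cell number, and IC50 is taken from dose-response curves. Run in triplicate, mean ± SD.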

As to `Oc1cccc(-c2nc(N3CCOCC3)c3oc4ncccc4c3n2)c1` [PI-103 (7), 3-(4-Morpholinopyrido[3′,2′:4,5]furo[3,2-d]pyrimidin-2-yl)phenol, reference compound], the “Fraction of total drug content in cell culture media” value (“Fraction of total drug content” below) in the data set “Stability of PI-103BE” (0.5 h) is 2.02%; in the data set “Stability of PI-103BE” (1 h) it was 2.52%; in the data set “Stability of PI-103BE” (3 h), 3.30%; in “Stability of PI-103BE” (8 h), 3.27%; in “Stability of PI-103BE” (24 h) it was 3.81%. Also, the “Fraction in culture medium” value in the data set “Stability of PI-103BE” is less than 4%. Further, in data set [1], the “Oral bioavailability” value is recorded as “no oral bioavailability”. The “Peak plasma concentration of PI-103, times lower than after i.p. PI-103BE” value in data set [2] (10 mg/kg IP, 7-treated vs PI-103BE-treated) stood at 10 times.
`OB(O)c1cccc(-c2nc(N3CCOCC3)c3oc4ncccc4c3n2)c1` [PI-103BA (10), (3-(4-Morpholinopyrido[3′,2′:4,5]furo[3,2-d]pyrimidin-2-yl)phenyl)boronic acid]: the “Fraction of total drug content” value is 97.95% in the data set “Stability of PI-103BE” (0.5 h), 96.70% in the data set “Stability of PI-103BE” (3 h), 96.73% in “Stability of PI-103BE” (8 h) and 96.19% in the data set “Stability of PI-103BE” (24 h). Moreover, the “Fraction in culture medium” value in “Stability of PI-103BE” is listed as greater than 95%. In addition, the “Antiproliferative activity” value in data set [3], in data set [4], in data set [5] and in data set [6] was “dose dependent antiproliferative activities” throughout.
On to `CC1(C)OB(c2cccc(-c3nc(N4CCOCC4)c4oc5ncccc5c4n3)c2)OC1(C)C` [PI-103BE (9), 4-Morpholino-2-(3-(4,4,5,5-tetramethyl-1,3,2-dioxaborolan-2-yl)phenyl)pyrido[3′,2′:4,5] furo[3,2-d]pyrimidine], for which the “Fraction of total drug content” value in “Stability of PI-103BE” (0.5 h) was determined as 1.61%; in “Stability of PI-103BE” (1 h) it was 0.32%; in the data set “Stability of PI-103BE” (3 h), 0%; in the data set “Stability of PI-103BE” (8 h), 0%; in the data set “Stability of PI-103BE” (24 h) it was 0%. In addition, the “Concentration in cell culture media” value in the data set “Stability of PI-103BE” (3 h), in “Stability of PI-103BE” (8 h) and in the data set “Stability of PI-103BE” (24 h) was 0.00 µM in each case. Moreover, the “Times less potent than PI-103 (7)” value in data set [7] is listed as 3 ~ 24 times. Besides, in data set [2] (10 mg/kg IP of labelled compound, analyte PI-103BE), the PI-103BE in plasma entry was “no PI-103BE was detected in plasma”.
